Measured values: ChEMBL document CHEMBL4138194, “Synthesis of unprecedented steroidal spiro heterocycles as potential antiproliferative drugs” (Eur J Med Chem, 2018)

Columns and labels:
[1] = system: T47D; experiment: Antiproliferative activity against human T47D cells after 48 hrs by SRB assay; type: functional
In short: (§1)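 Plated at 5 000 cells/well, per doubling time. Compounds were dissolved in DMSO at 400× the maximum final concentration and tested in triplicate between 1 and 100 µM for 48 h, beginning day 1 after plating, with 0.25% v/v DMSO as control. Cells were then TCA-fixed for 60 min at 4 °C and SRB-stained. Background-corrected OD was read at 530 nm, and percentage growth was derived against untreated control from start and end OD (NCI formulas).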

[2] = system: WiDr; experiment: Antiproliferative activity against human WiDr cells after 48 hrs by SRB assay; type: functional; in short: as §1
[3] = system: A549; experiment: Antiproliferative activity against human A549 cells after 48 hrs by SRB assay; type: functional; settings: A549, 48 h
In short: (§2)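 Seeded at 2 500 cells/well, per doubling time. Compounds were dissolved in DMSO at 400× the top test concentration and tested in triplicate at dilutions spanning 1–100 µM, starting day 1 after plating, with 0.25% v/v DMSO as control. After 48 h, cells were fixed with cold TCA for 60 min at 4 °C, then SRB-stained. Background-corrected OD was read at 530 nm, and percentage growth was calculated against untreated cells using T0 and end-point OD (NCI formulas).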

[4] = system: SW1573; experiment: Antiproliferative activity against human SW1573 cells after 48 hrs by SRB assay; type: functional; settings: SW1573, 48 h; in short: as §2
[5] = system: HBL-100; experiment: Antiproliferative activity against human HBL100 cells after 48 hrs by SRB assay; type: functional; settings: HBL-100, 48 h; in short: as §2
[6] = system: HeLa; experiment: Antiproliferative activity against human HeLa cells after 48 hrs by SRB assay; type: functional; in short: as §2
[7] = Cytotoxicity against human hTERT-BJ cells assessed as cell growth inhibition after 48 hrs SRB assay; type: cell-based
In short: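 BJ-hTert cells were seeded at 10 000/well and exposed from day 1 for 48 h to compounds in triplicate across 1–100 µM. DMSO stocks were 400× the top concentration, with a 0.25% v/v DMSO control. Cells were fixed with ice-cold TCA for 60 min at 4 °C and SRB-stained. Background-corrected OD was read at 530 nm, and percentage growth was computed relative to untreated cells using T0 and final OD (NCI formulas).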

Structure (SMILES)	GI50 [1] [µM]	GI50 [2] [µM]	GI50 [3] [µM]	GI50 [4] [µM]	GI50 [5] [µM]	GI50 [6] [µM]	GI50 at 48 h [7] [µM]
C[C@]12CC[C@H](O)C[C@@H]1CC[C@@H]1[C@@H]2CC[C@@]2(C)[C@H]1CC[C@@]2(O)CN=[N+]=[N-]	> 100	> 100	> 100	> 100	> 100	> 100	–
CCCCNC(=S)NC[C@]1(O)CC[C@H]2[C@@H]3CCc4cc(O)ccc4[C@H]3CC[C@@]21C	3.9	4.4	4.8	15	7.2	4.2	–
C[C@]12CC[C@H](O)C[C@@H]1CC[C@@H]1[C@@H]2CC[C@@]2(C)[C@H]1CC[C@@]21CN=C(NC2CCCCC2)O1	1.2	0.96	1.5	1.5	2	1.6	1.2
C[C@]12CC[C@H](O)CC1=CC[C@@H]1[C@@H]2CC[C@]2(C)C(c3cccnc3)=CC[C@@H]12 [ABIRATERONE]	24	42	95	85	> 100	7.9	4.5
CCCCNC(=S)NC[C@]1(O)CC[C@H]2[C@@H]3CC[C@H]4C[C@@H](O)CC[C@]4(C)[C@H]3CC[C@@]21C	5.8	4.5	12	9.4	13	14	–
C[C@]12CC[C@@H]3c4ccc(OCc5ccccc5)cc4CC[C@H]3[C@@H]1CC[C@@]2(O)CN=[N+]=[N-]	4.1	2.4	13	29	22	2.9	–
C[C@]12CC[C@H](O)C[C@@H]1CC[C@@H]1[C@@H]2CC[C@@]2(C)[C@H]1CC[C@@]21CNC(=O)O1	4.5	3.8	3.7	6	10	4	< 1
C[C@]12CC[C@H](O)C[C@@H]1CC[C@@H]1[C@@H]2CC[C@@]2(C)[C@H]1CC[C@@]2(O)CNC(=S)NC1CCCCC1	18	18	16	15	18	21	–
C[C@]12CC[C@@H]3c4ccc(O)cc4CC[C@H]3[C@@H]1CC[C@@]21CN=C(Nc2ccccc2)O1	2.6	2.6	2.6	3.4	4.4	3.3	1.4
CCCCNC1=NC[C@@]2(CC[C@H]3[C@@H]4CCc5cc(O)ccc5[C@H]4CC[C@@]32C)O1	0.45	0.34	1.4	2.2	2.9	2.1	< 1
COC(=O)NC[C@]1(O)CC[C@H]2[C@@H]3CC[C@H]4C[C@@H](O)CC[C@]4(C)[C@H]3CC[C@@]21C	41	39	38	92	99	70	–
C[C@]12CC[C@@H]3c4ccc(O)cc4CC[C@H]3[C@@H]1CC[C@@]21CN=C(NC2CCCCC2)O1	0.71	0.34	1.1	1.5	1.5	1.3	< 1
C[C@]12CC[C@H](O)C[C@@H]1CC[C@@H]1[C@@H]2CC[C@@]2(C)[C@H]1CC[C@@]2(O)CN	21	25	17	19	20	22	–
COC(=O)NC[C@]1(O)CC[C@H]2[C@@H]3CCc4cc(O)ccc4[C@H]3CC[C@@]21C	4.3	4.9	6.8	5.9	4	3.5	–
C[C@]12CC[C@@H]3c4ccc(O)cc4CC[C@H]3[C@@H]1CC[C@@]21CNC(=O)O1	4.4	9.2	5.4	18	6.3	1.3	–
C[C@]12CC[C@H](O)CC1=CC[C@@H]1[C@@H]2CC[C@]2(C)C(n3cnc4ccccc43)=CC[C@@H]12 [GALETERONE]	2.1	2.7	3.9	3.9	10	5.3	5
C[C@]12CC[C@@H]3c4ccc(O)cc4CC[C@H]3[C@@H]1CC[C@@]2(O)CN	30	22	39	43	34	27	–
C[C@]12CC[C@@H]3c4ccc(O)cc4CC[C@H]3[C@@H]1CC[C@@]2(O)CNC(=S)Nc1ccccc1	5.7	4.5	9.8	21	15	6.3	–
C[C@]12CC[C@H](O)C[C@@H]1CC[C@@H]1[C@@H]2CC[C@@]2(C)[C@H]1CC[C@@]2(O)CNC(=S)Nc1ccccc1	34	17	29	27	27	27	–
CCCCNC1=NC[C@@]2(CC[C@H]3[C@@H]4CC[C@H]5C[C@@H](O)CC[C@]5(C)[C@H]4CC[C@@]32C)O1	1.2	0.87	1.4	1.2	2.1	1.6	< 1
C[C@]12CC[C@@H]3c4ccc(O)cc4CC[C@H]3[C@@H]1CC[C@@]2(O)CNC(=S)NC1CCCCC1	3.9	2.8	4.5	14	5.1	3.3	–
